Results from different studies.
Target: RAC-gamma serine/threonine-protein kinase (AKT3, Homo sapiens, UniProt Q9Y243)

| Structure (SMILES) | assay | conditions | remaining binding |
| --- | --- | --- | --- |
| c1cnn2ncc(-c3ccnc(N4CCC45COC5)n3)c2c1 | binding | 1 µM | 86% |
| COc1ccc2c(c1)O[C@H](c1ccc(OC)c(OC)c1)C[C@@H]2NC(=O)C1(c2ccc3c(c2)OC(F)(F)O3)CC1 | cell-free assay, competition with immobilised ligand | 1 µM | 100% |
| C=CC(=O)N1CCC(C(=O)NCC(=O)N2CCN(c3nc(-c4cnc(N)nc4C(F)F)nc(N4CCOCC4)n3)CC2)CC1 | binding, competition with immobilised ligand | 1 µM | 100% |
| O=C1NC(c2ccccn2)Sc2ccccc21 (stereo not drawn) | cell-free assay, competition with immobilised ligand | 1 µM | 100% |
| CN(C)c1nccc(-c2cnn3ncccc23)n1 | binding | 1 µM | 100% |
| Cc1cnc(Nc2ccc(C(=O)N3CCC(N4CCCC4)CC3)cc2)nc1-c1cc2ccccc2s1 | binding, competition with immobilised ligand | 1 µM | 100% |
| COc1cnc(Nc2cccc(S(N)(=O)=O)c2)nc1N1CCN(c2ccccc2)CC1 | binding, competition with immobilised ligand | 1 µM | 100% |
| C[C@@H]1CCN(c2nccc(-c3cnn4ncccc34)n2)C1 | binding | 1 µM | 78% |
| O=C(NS(=O)(=O)c1ccc(NCC2CCOCC2)c([N+](=O)[O-])c1)c1ccc(N2CCN(Cc3ccc(C(F)(F)F)cc3-c3ccc(Cl)cc3)CC2)cc1Oc1cnc2[nH]ccc2c1 | cell-free assay, competition with immobilised ligand | 1 µM | 89% |
| O=C(NCC1CCOCC1)c1n[nH]cc1NC(=O)c1c(F)cccc1F | binding, competition with immobilised ligand | 1 µM | 90% |
| CN(C)c1nccc(-c2cnc3ncccn23)n1 | binding | 1 µM | 91% |
| COc1ncc2cc3ccccc3nc2c1C#N | cell-free assay, competition with immobilised ligand | 5 µM | 100% |
| O=C(O)[C@@H]1[C@@H](Cn2nnc3ccccc3c2=O)CC[C@H]1C(=O)c1ccc(OCCC2CCOCC2)cc1 | cell-free assay, competition with immobilised ligand | 1 µM | 100% |
| N[C@H]1CCN(c2nccc(-c3cnn4ncccc34)n2)C1 | binding | 1 µM | 100% |
| O=C(NCCCN1CCOCC1)c1ccc(Nc2nccc(-c3cc4ccccc4s3)n2)cc1 | binding, competition with immobilised ligand | 1 µM | 100% |
| c1ccc(N2CCN(Cc3nc4ccccc4[nH]3)CC2)nc1 | binding, competition with immobilised ligand | 1 µM | 100% |
| C[C@@H](c1ccc(-n2cnc3c(N)ncnc32)cc1)N1CCc2nn(C)c(Cc3ccccc3)c2C1=O | binding, competition with immobilised ligand | 0.1 µM | 62% |
| C[C@@H]1CN(c2cc(-c3n[nH]c4ccc(OC5(C)CC5)cc34)ncn2)C[C@H](C)O1 | cell-free assay, competition with immobilised ligand | 0.1 µM | 86% |
| CNC(=O)[C@@H]1CC[C@@H](n2c(-c3ccc4cnccc4c3)nc3ccc(C(=O)NCc4cccc(C(N)=O)c4)cc32)C1 | binding, competition with immobilised ligand | 1 µM | 100% |
| O=C(c1ccc(Nc2ncc(Cl)c(-c3cc4ccccc4s3)n2)cc1)N1CCC(N2CCCC2)CC1 | binding, competition with immobilised ligand | 1 µM | 100% |
| CN(CCCC(F)(F)F)c1nccc(-c2cnn3ncccc23)n1 | binding | 1 µM | 83% |
